Assay results from article PMC2765488 (Journal of medicinal chemistry, 2009).

Legend:
[1] = type: physicochemical
Outline: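 Capacity factors from analytical reversed-phase HPLC retention times (diphenyl column; 0.1% TFA water/acetonitrile; linear 20–100% B over 40 min, 20 min re-equilibration). […] Linear logD–retention correlation gave calculated logD.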

[2] = Mouse pain assay following i.p. administration; type: in vivo; conditions: unpublished results of the authors
[3] = system: 6 Hz corneal stimulation limbic seizure; conditions: cited from earlier work; for Anticonvulsant activity, mice protected/tested, 15' / Anticonvulsant activity, mice protected/tested, 30' / Anticonvulsant activity, mice protected/tested, 1h / Anticonvulsant activity, mice protected/tested, 2h / Anticonvulsant activity, mice protected/tested, 4h: 6 Hz, 32 mA, 4 mg/kg i.p.; for Anticonvulsant activity, mice protected/tested, 15': 15 min after administration; for Anticonvulsant activity, mice protected/tested, 30': 30 min after administration; for Anticonvulsant activity, mice protected/tested, 1h: 1 h after administration; for Anticonvulsant activity, mice protected/tested, 2h: 2 h after administration; for Anticonvulsant activity, mice protected/tested, 4h: 4 h after administration
[4] = CD, in the presence of 50% v/v 2,2,2-trifluoroethanol; cited from earlier work
[5] = system: human serum albumin; conditions: higher affinity of C8 versus C14; cited from earlier work
[6] = buffered 25% rat blood serum, 37 °C; cited from earlier work

Compound | chromatographic logD [1] | Anticonvulsant activity, mice protected/tested, 15' [3] | Anticonvulsant activity, mice protected/tested, 30' [3] | Anticonvulsant activity, mice protected/tested, 1h [3] | Anticonvulsant activity, mice protected/tested, 2h [3] | Anticonvulsant activity, mice protected/tested, 4h [3] | α-helix content [4] | further results
CCCCCCCC(=O)NCCCC[C@H](NC(=O)[C@H](CCCCN)NC(=O)[C@H](CCCCN)NC(=O)[C@@H]1CCCN1C(=O)CNC(=O)[C@H](CC(C)C)NC(=O)[C@H](CC(C)C)NC(=O)[C@H](Cc1ccc(O)cc1)NC(=O)CNC(=O)[C@H](C)NC(=O)[C@H](CO)NC(=O)[C@H](CC(N)=O)NC(=O)[C@H](CC(C)C)NC(=O)[C@@H](NC(=O)[C@H](Cc1c[nH]c2ccccc12)NC(=O)CNC)[C@@H](C)O)C(=O)N[C@@H](CCCCN)C(N)=O [Gal-B2-C8] | 0.78 | – | – | – | – | – | – | –
CCCCCCCCCCCCCCCCCC(=O)NCCCC[C@H](NC(=O)[C@H](CCCCN)NC(=O)[C@H](CCCCN)NC(=O)[C@@H]1CCCN1C(=O)CNC(=O)[C@H](CC(C)C)NC(=O)[C@H](CC(C)C)NC(=O)[C@H](Cc1ccc(O)cc1)NC(=O)CNC(=O)[C@H](C)NC(=O)[C@H](CO)NC(=O)[C@H](CC(N)=O)NC(=O)[C@H](CC(C)C)NC(=O)[C@@H](NC(=O)[C@H](Cc1c[nH]c2ccccc12)NC(=O)CNC)[C@@H](C)O)C(=O)N[C@@H](CCCCN)C(N)=O [Gal-B2-C18] | 1.35 | – | – | – | – | – | – | –
CCCCCCCCCCCCCCCC(=O)NCCCC[C@H](NC(=O)[C@H](CCCCN)NC(=O)[C@H](CCCCN)NC(=O)[C@@H]1CCCN1C(=O)CNC(=O)[C@H](CC(C)C)NC(=O)[C@H](CC(C)C)NC(=O)[C@H](Cc1ccc(O)cc1)NC(=O)CNC(=O)[C@H](C)NC(=O)[C@H](CO)NC(=O)[C@H](CC(N)=O)NC(=O)[C@H](CC(C)C)NC(=O)[C@@H](NC(=O)[C@H](Cc1c[nH]c2ccccc12)NC(=O)CNC)[C@@H](C)O)C(=O)N[C@@H](CCCCN)C(N)=O [Gal-B2] | – | 3/4 | 4/4 | 4/4 | 4/4 | 0/4 | 23% | analgesic activity [2]: comparable analgesic activities; anticonvulsant ED50 ([3]; i.p., 6 Hz pharmacoresistant model of epilepsy): 0.8 mg/kg
CCCCCCCC(=O)O [octanoic acid] | – | – | – | – | – | – | – | affinity to human serum albumin compared to the C14 (myristic acid) [5]: 11 fold
(Sar)WTLNSAGYLLGPKKKK [Gal-(K)4, reference compound] | – | 0/4 | 3/4 | 1/3 | 0/3 | 0/4 | 14% | –
Gal(1-16): unmodified Gal(1-16) analog | – | – | – | – | – | – | – | half-time in 25% rat serum [6]: 7.8 min
